This note sets out measurements from ChEMBL document CHEMBL2177039, “Identification of a chemical probe for bromo and extra C-terminal bromodomain inhibition through optimization of a fragment-derived hit” (J Med Chem, 2012).

pEC50, pIC50, pKd: −log10 of the molar value.

Data set [1] has as its target Bromodomain-containing protein 4 (Homo sapiens, UniProt O60885). Put plainly: Inhibition of BRD4 isoform 1 by AlphaScreen assay. A digest of the protocol: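 His-tagged bromodomain protein preincubated 30 min at room temperature with compound in 50 mM HEPES, 100 mM NaCl, 0.1% BSA, pH 7.4, plus 0.05% CHAPS; biotinylated peptide added for a further 30 min; streptavidin donor and nickel chelate acceptor beads (25 µg/ml each) then added, 60 min in the dark.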

Data set [2] in a line: Drug concentration in rat gut at 1 mg/kg, iv measured 7 hrs post dose. To be noted: read-out: Drug uptake. It counts as ADME, organism-based. On the set-up: dose 1 mg/kg, route intravenous.
Data set [3] deals with Bromodomain-containing protein 3 (Homo sapiens) (UniProt Q15059). Put plainly: Binding affinity to BRD3 isoform 2 assessed as change in melting temperature at 10 uM by thermal shift assay.
Sequence of Bromodomain-containing protein 3 (Homo sapiens) (Q15059 2-726 limits assumed): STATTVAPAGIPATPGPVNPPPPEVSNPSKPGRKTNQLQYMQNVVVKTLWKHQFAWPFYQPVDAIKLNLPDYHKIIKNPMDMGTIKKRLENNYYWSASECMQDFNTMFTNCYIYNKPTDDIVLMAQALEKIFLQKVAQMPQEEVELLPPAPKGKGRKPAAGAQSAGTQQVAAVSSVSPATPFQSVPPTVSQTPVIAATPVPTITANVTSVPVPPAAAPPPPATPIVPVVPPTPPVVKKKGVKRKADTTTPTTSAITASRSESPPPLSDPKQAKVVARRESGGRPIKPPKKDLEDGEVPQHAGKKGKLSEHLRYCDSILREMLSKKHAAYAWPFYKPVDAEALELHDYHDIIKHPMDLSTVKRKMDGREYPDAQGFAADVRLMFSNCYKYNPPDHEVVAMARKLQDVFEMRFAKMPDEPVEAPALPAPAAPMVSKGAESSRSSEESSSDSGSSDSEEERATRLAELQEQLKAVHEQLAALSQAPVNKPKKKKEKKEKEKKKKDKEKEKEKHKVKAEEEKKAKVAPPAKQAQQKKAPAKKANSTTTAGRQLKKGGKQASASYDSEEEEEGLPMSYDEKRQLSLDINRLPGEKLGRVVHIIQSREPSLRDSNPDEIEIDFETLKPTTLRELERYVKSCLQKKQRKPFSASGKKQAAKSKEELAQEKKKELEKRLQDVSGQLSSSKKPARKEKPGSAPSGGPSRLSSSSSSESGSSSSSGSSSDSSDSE
Data set [4] is described as follows: Half life in mouse at 2 mg/kg, sc. It counts as ADME, organism-based. As to conditions: in vivo. On the set-up: dose 2 mg/kg, route subcutaneous.
A short description of data set [5]: Oral bioavailability […] in rat at 2 mg/kg. It counts as ADME, organism-based. As to conditions: in vivo.
The test system of data set [6] is PBMC. Put plainly: Inhibition of LPS-induced IL6 production in human PBMC by ELISA. It counts as functional, cell-based. A digest of the protocol: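 Mononuclear cells washed in Ca/Mg-free PBS, then RPMI + 5% FBS; plated at 2E5 cells/well. Compound added at 0.1% DMSO final and preincubated 30 min; stimulated with ultrapure LPS O111:B4 at 0.5 ng/ml final. Supernatants collected after 20 h; cytokines measured by multiplex ELISA.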
In general terms: ELISA stands for enzyme-linked immunosorbent assay.

Data set [7] in a line: Volume of distribution in rat at 1 mg/kg, iv. On the set-up: dose 1 mg/kg, route intravenous. It counts as ADME, organism-based. As to conditions: in vivo.
Data set [8] has as its system Liver microsomes. Put plainly: Half life in rat liver microsomes. It counts as ADME, Microsome. (Microsomes from liver hold many membrane-bound enzymes, among them those of drug oxidation.)
The target of data set [9] is Bromodomain-containing protein 2 (Homo sapiens) (UniProt P25440). Put plainly: Binding affinity to BRD2 isoform 1 assessed as change in melting temperature at 10 uM by thermal shift assay.
Sequence of Bromodomain-containing protein 2 (Homo sapiens) (P25440 whole entry, looked up, the tested form may be a part, canonical isoform): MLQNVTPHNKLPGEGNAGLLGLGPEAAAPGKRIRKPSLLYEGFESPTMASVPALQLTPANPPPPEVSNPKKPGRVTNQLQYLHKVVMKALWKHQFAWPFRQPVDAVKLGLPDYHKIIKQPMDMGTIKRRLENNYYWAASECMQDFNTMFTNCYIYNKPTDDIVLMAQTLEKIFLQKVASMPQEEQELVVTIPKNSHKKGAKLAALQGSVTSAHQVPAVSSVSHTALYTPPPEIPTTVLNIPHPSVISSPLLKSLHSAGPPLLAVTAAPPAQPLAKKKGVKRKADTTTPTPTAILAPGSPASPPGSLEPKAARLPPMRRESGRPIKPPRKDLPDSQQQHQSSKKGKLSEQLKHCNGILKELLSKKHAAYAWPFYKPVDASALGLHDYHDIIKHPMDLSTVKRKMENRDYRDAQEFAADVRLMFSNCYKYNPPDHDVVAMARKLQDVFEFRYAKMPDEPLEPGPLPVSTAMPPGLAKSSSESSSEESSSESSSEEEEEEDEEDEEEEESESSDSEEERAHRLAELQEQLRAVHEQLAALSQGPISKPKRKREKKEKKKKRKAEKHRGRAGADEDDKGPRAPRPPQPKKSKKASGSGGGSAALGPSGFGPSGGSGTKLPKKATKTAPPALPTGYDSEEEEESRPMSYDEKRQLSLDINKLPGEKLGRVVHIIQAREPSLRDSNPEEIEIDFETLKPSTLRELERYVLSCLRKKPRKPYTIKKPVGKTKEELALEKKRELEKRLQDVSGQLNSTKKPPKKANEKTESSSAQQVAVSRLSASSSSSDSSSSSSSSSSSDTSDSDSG
The target in data set [10] is Bromodomain adjacent to zinc finger domain protein 2B (Homo sapiens) (UniProt Q9UIF8). Put plainly: Binding affinity to BAZ2B assessed as change in melting temperature at 10 uM by thermal shift assay.
The target of data set [11] is Bromodomain-containing protein 3 (Homo sapiens) (UniProt Q15059). Put plainly: Binding affinity to BRD3 isoform 1 assessed as change in melting temperature at 10 uM by thermal shift assay.
Data set [12] in a line: Protein binding in rat plasma. It counts as ADME, cell-free. To be noted: read-out: PPB (converted).
Data set [13] can be described thus: Tmax in mouse at 2 mg/kg, sc. It counts as ADME, organism-based. Further details: dose 2 mg/kg, route subcutaneous. As to conditions: in vivo.
The target in data set [14] is Protein polybromo-1 (Homo sapiens) (UniProt Q86U86). Put plainly: Binding affinity to pb1 isoform 5 assessed as change in melting temperature at 10 uM by thermal shift assay.
Data set [15] deals with Bromodomain-containing protein 2 (Homo sapiens) (UniProt P25440). Put plainly: Binding affinity to BRD2 isoform 2 assessed as change in melting temperature at 10 uM by thermal shift assay.
A short description of data set [16]: Half life in rat at 1 mg/kg, iv. It counts as ADME, organism-based. On the set-up: dose 1 mg/kg, route intravenous. To be noted: in vivo.
A short description of data set [17]: Cmax in mouse at 2 mg/kg, sc. It counts as ADME, organism-based. As to conditions: in vivo. On the set-up: dose 2 mg/kg, route subcutaneous.
The target of data set [18] is T1, CREB-binding protein (Homo sapiens, UniProt Q92793). Put plainly: Binding affinity to CREBBP assessed as change in melting temperature at 10 uM by thermal shift assay.
In data set [19] the target is Bromodomain testis-specific protein (Homo sapiens) (UniProt Q58F21). Put plainly: Binding affinity to BRDT isoform 1 assessed as change in melting temperature at 10 uM by thermal shift assay.
A short description of data set [20]: Plasma clearance in rat at 1 mg/kg, iv. Further details: dose 1 mg/kg, route intravenous. It counts as ADME, organism-based.
Data set [21] deals with T1, CREB-binding protein. Put plainly: Binding affinity to CREBBP by SPR method. In general terms: SPR reads the build-up and loss of mass on a sensor chip optically.
Target sequence in this assay (Q92793 whole entry, canonical isoform): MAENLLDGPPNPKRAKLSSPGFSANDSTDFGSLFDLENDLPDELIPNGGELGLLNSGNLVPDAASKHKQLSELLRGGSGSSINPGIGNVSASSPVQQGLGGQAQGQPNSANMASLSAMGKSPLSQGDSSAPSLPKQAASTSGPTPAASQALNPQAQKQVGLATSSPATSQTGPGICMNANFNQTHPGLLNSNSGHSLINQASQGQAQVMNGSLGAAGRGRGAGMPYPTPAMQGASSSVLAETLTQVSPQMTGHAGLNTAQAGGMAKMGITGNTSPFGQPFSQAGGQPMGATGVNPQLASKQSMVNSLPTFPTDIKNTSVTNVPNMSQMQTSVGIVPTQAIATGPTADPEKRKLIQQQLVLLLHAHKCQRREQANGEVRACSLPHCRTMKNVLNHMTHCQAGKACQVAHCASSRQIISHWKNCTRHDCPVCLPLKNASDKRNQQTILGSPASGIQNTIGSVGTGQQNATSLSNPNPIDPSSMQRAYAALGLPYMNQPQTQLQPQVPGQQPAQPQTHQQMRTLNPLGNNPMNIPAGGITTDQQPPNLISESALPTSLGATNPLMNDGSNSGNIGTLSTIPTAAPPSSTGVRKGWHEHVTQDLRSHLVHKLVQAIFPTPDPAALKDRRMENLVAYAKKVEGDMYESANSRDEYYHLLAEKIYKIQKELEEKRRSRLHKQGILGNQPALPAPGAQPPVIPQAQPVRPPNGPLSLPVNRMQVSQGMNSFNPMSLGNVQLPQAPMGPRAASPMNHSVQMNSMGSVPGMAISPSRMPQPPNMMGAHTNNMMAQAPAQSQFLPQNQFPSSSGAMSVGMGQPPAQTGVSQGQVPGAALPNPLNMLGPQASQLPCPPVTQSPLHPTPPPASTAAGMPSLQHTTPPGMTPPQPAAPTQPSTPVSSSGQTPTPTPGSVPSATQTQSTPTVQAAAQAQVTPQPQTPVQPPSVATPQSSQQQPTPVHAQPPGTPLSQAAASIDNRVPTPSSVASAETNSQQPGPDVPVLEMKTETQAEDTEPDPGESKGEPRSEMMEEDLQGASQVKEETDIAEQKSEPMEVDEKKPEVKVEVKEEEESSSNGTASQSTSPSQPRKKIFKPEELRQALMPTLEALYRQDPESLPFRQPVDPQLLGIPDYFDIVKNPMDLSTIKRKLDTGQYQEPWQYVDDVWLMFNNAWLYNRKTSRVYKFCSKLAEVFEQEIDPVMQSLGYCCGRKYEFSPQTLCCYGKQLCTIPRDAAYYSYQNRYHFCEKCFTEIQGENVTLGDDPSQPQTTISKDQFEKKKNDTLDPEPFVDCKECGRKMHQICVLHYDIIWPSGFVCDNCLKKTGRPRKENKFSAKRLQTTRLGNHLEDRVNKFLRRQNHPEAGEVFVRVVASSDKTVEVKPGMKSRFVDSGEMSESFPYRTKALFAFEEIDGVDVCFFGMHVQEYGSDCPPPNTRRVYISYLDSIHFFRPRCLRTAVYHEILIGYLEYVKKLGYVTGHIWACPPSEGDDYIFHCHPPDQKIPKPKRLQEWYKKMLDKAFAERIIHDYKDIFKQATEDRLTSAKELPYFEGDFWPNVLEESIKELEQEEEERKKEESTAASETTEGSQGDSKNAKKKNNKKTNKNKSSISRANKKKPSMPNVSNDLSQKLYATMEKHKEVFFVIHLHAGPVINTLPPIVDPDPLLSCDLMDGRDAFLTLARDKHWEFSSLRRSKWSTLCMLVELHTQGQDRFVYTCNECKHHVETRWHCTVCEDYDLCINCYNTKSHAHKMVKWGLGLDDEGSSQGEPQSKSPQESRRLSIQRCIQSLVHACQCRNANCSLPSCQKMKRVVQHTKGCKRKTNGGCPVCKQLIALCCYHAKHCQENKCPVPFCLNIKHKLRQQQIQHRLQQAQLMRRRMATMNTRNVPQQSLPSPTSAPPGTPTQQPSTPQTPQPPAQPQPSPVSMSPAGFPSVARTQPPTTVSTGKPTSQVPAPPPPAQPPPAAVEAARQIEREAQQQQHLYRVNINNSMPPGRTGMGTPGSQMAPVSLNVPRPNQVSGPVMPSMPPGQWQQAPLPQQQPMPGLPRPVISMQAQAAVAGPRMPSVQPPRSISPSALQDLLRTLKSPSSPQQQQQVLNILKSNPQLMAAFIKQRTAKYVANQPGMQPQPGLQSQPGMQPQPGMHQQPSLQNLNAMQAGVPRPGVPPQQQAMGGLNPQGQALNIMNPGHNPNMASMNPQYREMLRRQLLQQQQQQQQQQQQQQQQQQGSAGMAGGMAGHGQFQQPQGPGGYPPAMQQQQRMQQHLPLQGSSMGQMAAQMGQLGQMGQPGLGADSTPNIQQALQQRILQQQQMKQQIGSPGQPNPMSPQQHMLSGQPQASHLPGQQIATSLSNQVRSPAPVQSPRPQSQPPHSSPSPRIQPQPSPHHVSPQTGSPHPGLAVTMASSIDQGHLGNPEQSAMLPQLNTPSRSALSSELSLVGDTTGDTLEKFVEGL
The target of data set [22] is Histone acetyltransferase KAT2B (Homo sapiens) (UniProt Q92831). Put plainly: Binding affinity to PCAF assessed as change in melting temperature at 10 uM by thermal shift assay.
Sequence of Histone acetyltransferase KAT2B (Homo sapiens) (Q92831 whole entry, looked up): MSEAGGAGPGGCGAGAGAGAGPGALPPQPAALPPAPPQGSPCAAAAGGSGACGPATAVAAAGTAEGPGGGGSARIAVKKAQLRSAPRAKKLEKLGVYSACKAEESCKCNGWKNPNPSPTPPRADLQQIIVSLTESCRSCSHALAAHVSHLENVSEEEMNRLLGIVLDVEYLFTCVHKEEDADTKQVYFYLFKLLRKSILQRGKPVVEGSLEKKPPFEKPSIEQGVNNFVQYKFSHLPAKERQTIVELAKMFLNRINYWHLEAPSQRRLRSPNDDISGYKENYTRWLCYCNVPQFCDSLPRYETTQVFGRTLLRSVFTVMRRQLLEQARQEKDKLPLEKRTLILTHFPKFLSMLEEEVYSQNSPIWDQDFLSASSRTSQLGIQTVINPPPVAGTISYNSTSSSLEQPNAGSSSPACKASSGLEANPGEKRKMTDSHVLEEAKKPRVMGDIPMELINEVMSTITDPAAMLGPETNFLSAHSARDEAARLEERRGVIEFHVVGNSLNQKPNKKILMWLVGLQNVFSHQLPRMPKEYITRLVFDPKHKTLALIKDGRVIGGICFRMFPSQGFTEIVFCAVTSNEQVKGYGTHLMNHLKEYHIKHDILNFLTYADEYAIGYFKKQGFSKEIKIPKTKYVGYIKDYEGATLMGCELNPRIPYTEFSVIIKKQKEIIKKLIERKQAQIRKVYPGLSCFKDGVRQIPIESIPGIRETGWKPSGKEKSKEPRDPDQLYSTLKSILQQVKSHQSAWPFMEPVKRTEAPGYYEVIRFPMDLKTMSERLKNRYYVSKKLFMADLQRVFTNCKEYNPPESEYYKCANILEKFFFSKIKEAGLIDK

A word on the pIC50: it is the IC50 on a negative log10 scale, so that one unit is a factor of ten. A lower pIC50 goes with a high IC50. As for `CN1Cc2cc(NS(=O)(=O)c3ccccc3F)ccc2NC1=O`, in data set [1], the pIC50 was 6.44.
On the same count and under the same terms, the value for `CN1Cc2cc(NS(=O)(=O)c3ccccc3)ccc2NC1=O` was 6.06.
Same read-out and setting: the value for `CN1Cc2cc(NS(=O)(=O)c3ccccc3C(F)(F)F)ccc2NC1=O` was 6.33; that for `COc1cccc(S(=O)(=O)Nc2ccc3c(c2)CN(C)C(=O)N3)c1` was 6.14; that for `CN1Cc2cc(NS(=O)(=O)c3ccc(F)cc3Cl)ccc2NC1=O` was 6.74.
Same read-out and setting: the value for `CN1Cc2cc(NS(=O)(=O)c3ccc(C#N)cc3)ccc2NC1=O` was 5.64; that for `CCNS(=O)(=O)c1ccc2c(c1)CN(C)C(=O)N2` was 5.72.
Broadly, the ΔTm is the change in melting temperature against a reference sample. What is called half-life is the time needed for the level to fall by half in the phase considered. Low values mean fast loss, high ones slow loss. As usually defined, the bioavailability is the share of a dose that reaches the circulation, judged against a reference dose that is usually intravenous. A higher bioavailability goes with good availability. In general, pEC50 refers to the negative decadic logarithm of the EC50, by convention in mol/L. A low value points to a high EC50. A word on the Vd: it is a proportionality between amount in the body and measured concentration, not a real space. A lower Vd goes with confinement near the circulation. One may read the Tmax as the time from dosing to the highest level. By Cmax is commonly meant the highest concentration seen after dosing. As a reminder, the clearance is a measure of how efficiently the substance is removed, as volume per time. A word on the pKd: it is the negative decadic logarithm of the Kd, by convention in mol/L. Low readings indicate a high Kd, high ones a low Kd. For the compound `COc1ccccc1S(=O)(=O)Nc1ccc2c(c1)CN(C)C(=O)N2`, the concentration at 7 h in [2] was 62 ng/mL. In addition, the ΔTm in data set [3] is 5.45 °C; in data set [9] it was 4.61 °C; in [10] it was 0.3 °C; in [11] it was 5.24 °C; in data set [14], 0.83 °C; in [15], 5.32 °C. Besides, the values for the ΔTm in data set [18], in data set [19] and in [22] were 1.7 °C, 2.08 °C and 0.81 °C, respectively. In addition, the half-life in [4] was 2 h; in data set [16], 1 h. Besides, in data set [5], the bioavailability turned out to be 32%. The compound also had a pEC50 in data set [6] of 5.72. The distribution volume (Vd) in data set [7] worked out at 1 L/kg. For the same compound, the t1/2 in data set [8] is more than 2 h. In addition, in data set [12], the fraction unbound was 0.31. In data set [13], the Tmax amounted to 1 h. Further, in [17], the highest level (Cmax) was 58 ng/mL. This compound also came in with a clearance in [20] of 18 mL/min/kg. Moreover, in [21], the pKd is 4.31.
In turn, `CN1Cc2cc(S(=O)(=O)N3CCCC3)ccc2NC1=O` showed a pIC50 in [1] of 5.32.
Regarding `Cc1ccccc1S(=O)(=O)Nc1ccc2c(c1)CN(C)C(=O)N2`, the pIC50 in data set [1] is 6.66.
On the same count and under the same terms, under `COc1ccc(S(=O)(=O)Nc2ccc3c(c2)CN(C)C(=O)N3)cc1` stands 6.06.
Still for that read-out and setting: under `Cc1ccc(S(=O)(=O)Nc2ccc3c(c2)CN(C)C(=O)N3)cc1` stands 6.41.
